For data set [1], the system named is Salmonella typhimurium. Kind of data set: Antibacterial activity against Salmonella typhimurium ATCC 14028 incubated for 16 to 18 hrs at pH 7.2 by broth microdilution method. The format is functional, Salmonella enterica subsp. enterica serovar Typhimurium. The following applies: Salmonella enterica. An outline of the steps: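 Broth microdilution in MH broth. S. Typhimurium ATCC14028 was grown overnight at 37 °C to semi-log phase, pelleted, and diluted to OD600 0.01; final inoculum was 5 × 10^5 CFU/mL. Plates were incubated 16–18 h at 37 °C. MIC is the lowest peptide concentration with no visible growth. Data are in duplicate from at least two independent experiments.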

Data set [2] concerns Salmonella typhimurium. Kind of data set: Antibacterial activity against Salmonella typhimurium ATCC 14028 using 1 hr cathepsin B pre-treated compound at pH 5 incubated for 16 to 18 hrs at by broth microdilution method. The format is functional, Salmonella enterica subsp. enterica serovar Typhimurium. Conditions: Salmonella enterica. An outline of the steps: (§1)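 Cathepsin B (bovine spleen, 10 µg/mL) was added for 1 h at 37 °C, and the reaction was stopped with 9 volumes of MHB. MIC was then run by broth microdilution (5 × 10^5 CFU/mL, 16–18 h, 37 °C) in medium adjusted to pH 5.0.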

Data set [3] deals with Salmonella typhimurium. Kind of data set: Antibacterial activity against Salmonella typhimurium ATCC 14028 using 1 hr cathepsin B pre-treated compound followed by incubation for 16 to 18 hrs at pH 5 by broth microdilution method. The following applies: Salmonella enterica. It counts as functional, Salmonella enterica subsp. enterica serovar Typhimurium. An outline of the steps: as §1

Data set [4] is described as follows: Cytotoxicity in mouse RAW264.7 assessed as cell survival at 100 uM incubated for 8 hrs by MTT assay. It counts as cell-based. Conditions: RAW264.7 cells, read-out: Survival. An outline of the steps: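 RAW264.7 cells seeded at 2.5 × 10^4 cells/well, cultured 24 h, then exposed for 8 h to 2-fold dilutions from 100 to 0.625 µM. MTT at 5 mg/mL added for 4 h, formazan dissolved in DMSO, absorbance read at 570 nm. Untreated cells served as control. Samples run in triplicate.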

A short description of data set [5]: Induction of hemolysis in mouse RBC at 100 uM incubated for 1 hrs at 37 degC. It counts as cell-based, Erythrocyte. Conditions: red blood cells (erythrocytes), read-out: Activity. Summed up:
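Fresh mouse erythrocytes were washed three times in 0.9% NaCl, and an 8% suspension was incubated with peptide (2-fold dilutions, 100 to 0.3125 µM) for 1 h at 37 °C. Released hemoglobin was read at 540 nm. 1% Triton X-100 defined 100% lysis; polymyxin served as positive control and NaCl as negative.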

Data set [6] in a line: Drug localisation in cytosol of mouse RAW264.7 using FITC-labeled compound at 5 uM incubated for 2 hrs by confocal microscopy. It counts as ADME, cell-based. Summed up:
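RAW264.7 cells were plated for 18 h at 37 °C, then given 5 µM FITC or FITC-labeled peptide for 2 h. Nuclei were stained with Hoechst 33342 and membranes with FM 4-64 (each 5 µg/mL) for 30 min at 37 °C. Cells were PBS-washed and imaged by confocal fluorescence microscopy.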

The nature of data set [7]: Drug uptake in mouse RAW264.7 using FITC-labeled compound at 5 uM incubated for 0.5 hrs by flow cytometry. It counts as ADME, cell-based. Conditions: raw264.7, 0.5 h. An outline of the steps: (§2)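 Confluent RAW264.7 cells were resuspended in PBS and incubated at 37 °C with 5 µM FITC-labeled peptide. Samples taken at 0.5 h and 2 h were quenched with 0.4% Trypan blue for extracellular fluorescence. Uptake (percent internalized cells) was read by flow cytometry, with free FITC as negative control.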

The nature of data set [8]: Drug uptake in mouse RAW264.7 using FITC-labeled compound at 5 uM incubated for 2 hrs by flow cytometry. The format is ADME, cell-based. Conditions: raw264.7, 2 h. Summed up:
as §2

Data set [9] concerns Salmonella typhimurium. The data set is described as follows: Bactericidal activity against 2 hrs-gentamicin pre-exposed Salmonella typhimurium ATCC 14028 assessed as effect on bacterial re-growth at 10 uM measured within 6 hrs. The following applies: Salmonella enterica subsp. enterica serovar Typhimurium. It counts as functional, organism-based. Summed up: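 RAW264.7 cells in DMEM/10% FBS were infected with S. Typhimurium ATCC14028 at MOI 10 for 1 h, then given 100 µg/mL gentamicin for 2 h at 37 °C and washed. Cells were treated with 10 µM agent for 1, 3, 6, 9 and 12 h, lysed with 0.1% Triton X-100, and surviving intracellular bacteria were serially diluted and plated for CFU.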

Data set [10] relates to Salmonella typhimurium. Kind of data set: Antibacterial activity against Salmonella typhimurium ATCC 14028 infected in ICR mouse model of peritonitis assessed as reduction colony forming units in total peritoneal fluids at 1 umol/kg, ip dosed at 2 hrs post infection and measured after 10 hrs post dose. The format is functional, Salmonella enterica subsp. enterica serovar Typhimurium. Summed up: (§3)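 Six-week-old female ICR mice (six per group) received ip S. Typhimurium ATCC14028 (5 × 10^5 CFU, 0.5 mL). Peptide was given ip 2 h post-infection and mice were killed 10 h after treatment. Peritoneum was lavaged with 5 mL ice-cold PBS and total CFU counted. For intracellular CFU, pelleted cells were treated with 100 µg/mL gentamicin for 1 h at 37 °C, washed, lysed and plated. PBS served as negative control, ciprofloxacin as positive.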

Data set [11] relates to Salmonella typhimurium. The data set is described as follows: Antibacterial activity against Salmonella typhimurium ATCC 14028 infected in ICR mouse model of peritonitis assessed as reduction colony forming units in intracellular fluids at 1 umol/kg, ip dosed at 2 hrs post infection and measured after 10 hrs post dose. The format is functional, Salmonella enterica subsp. enterica serovar Typhimurium. Summed up: as §3

Data set [12] has as its system Salmonella typhimurium. The data set is described as follows: Antibacterial activity against Salmonella typhimurium ATCC 14028 infected in ICR mouse model of peritonitis assessed as reduction colony forming units in kidney at 1 to 2 umol/kg, ip dosed at 2 hrs post infection and measured after 10 hrs post dose. It counts as functional, Salmonella enterica subsp. enterica serovar Typhimurium. Summed up: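 Female ICR mice, six weeks old (six per group), were infected ip with S. Typhimurium ATCC14028 (5 × 10^5 CFU, 0.5 mL). Peptide was given ip at 1, 1.5 or 2 µmol/kg 2 h post-infection. Mice were killed 10 h after treatment, and kidneys and spleens were homogenized in sterile PBS for CFU counts of translocated bacteria. PBS-treated mice served as negative control, ciprofloxacin-treated mice as positive.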

Data set [13] relates to Salmonella typhimurium. Kind of data set: Antibacterial activity against Salmonella typhimurium ATCC 14028 infected in ICR mouse model of peritonitis assessed as mouse survival at 1 umol/kg, ip dosed at 0.5 and 8 hrs post infection and measured daily for 7 days.

Structures are written as SMILES. Values after ≈ are worked out from the molar mass of the structure shown. Active and inactive are the calls of the source. The calls are words filed in the database; no cut-off is given here. Positions of bridges follow the written chain, without caps; N, C: chain ends. Residues, ends and D or L forms follow the SMILES beside them.

Turning to `CC(C)[C@@H]1NC(=O)CNC(=O)[C@H](CC(N)=O)NC(=O)[C@H](CCCNC(=N)N)NC(=O)[C@H](Cc2ccc(O)cc2)NC(=O)[C@H](C(C)C)NC(=O)[C@@H](NC(=O)[C@@H](NC(=O)[C@H](CC(N)=O)NC(=O)[C@H](Cc2c[nH]c3ccccc23)NC(=O)[C@H](C)NC(=O)[C@H](Cc2ccccc2)NC(=O)CN)C(C)C)CSSC[C@@H](C(=O)N[C@@H](Cc2cnc[nH]2)C(=O)N[C@@H](CCCNC(=N)N)C(=O)N[C@@H](CCCNC(=N)N)C(=O)N[C@@H](C)C(=O)N[C@@H](CC(N)=O)C(=O)O)NC(=O)[C@H](C(C)C)NC(=O)[C@H](CCCNC(=N)N)NC1=O` (H-GFAWNVCVYRNGVRVCHRRAN-OH; disulfide 7-16), the MIC worked out at 0.81 µM (≈ 2.01 µg/mL) in the data set with Salmonella typhimurium [1], 1.62 µM (≈ 4.01 µg/mL) with Salmonella typhimurium [2] and 13 µM (≈ 32.1 µg/mL) in the data set with Salmonella typhimurium [3]. In data set [4], the viability at 8 h, 100 µM came out at 94.6%. In addition, the hemolysis at 1 h, 100 µM in data set [5] came out at 2.06%. Besides, the Drug uptake result in data set [6] is on record as “Not Active”; in data set [7] it was 28.7%; in data set [8], 71.9%. Also, the outcome with Salmonella typhimurium [9] was inactive. Besides, the Activity with Salmonella typhimurium [10] was 1.01 log10CFU; in the data set with Salmonella typhimurium [11], 0.43 log10CFU; in the data set on Salmonella typhimurium [12], 0.6 log10CFU; in the data set on Salmonella typhimurium [13] it was 33.4%.
As for `O=C(O)c1cn(C2CC2)c2cc(N3CCNCC3)c(F)cc2c1=O` [CIPROFLOXACIN], in the data set with Salmonella typhimurium [13], the Activity is 100%.

For the origin of these results see ChEMBL document CHEMBL4196141, “Improved Antibacterial Activity of the Marine Peptide N6 against Intracellular Salmonella Typhimurium by Conjugating with the Cell-Penetrating Peptide Tat11 via a Cleavable Linker” (J Med Chem, 2018).
